A short description of assay [1]: Ability to displace [3H]LY-341,495 binding to Group II Metabotropic glutamate receptor from rat forebrain. Summed up: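 Rat forebrain homogenates; displacement of the group II-selective radioligand [3H]LY341495. Where an IC50 below 100 µM could be determined, runs were in triplicate. Values are given as mean IC50 ± standard error.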
For assay [2], the target named is T1, Metabotropic glutamate receptor 2 (Homo sapiens, UniProt Q14416). The assay can be described thus: Ability to displace [3H]LY-341,495 from recombinant human Metabotropic glutamate receptor 2 subtypes expressed in RGT cells. The class given is cell-based.
In assay [3] the target is T2, Metabotropic glutamate receptor 3 (Homo sapiens, UniProt Q14832). The assay can be described thus: Ability to displace [3H]LY-341,495 from recombinant human Metabotropic glutamate receptor 3 expressed in RGT cells. The assay is classed as cell-based.
T2 sequence (Q14832 whole entry): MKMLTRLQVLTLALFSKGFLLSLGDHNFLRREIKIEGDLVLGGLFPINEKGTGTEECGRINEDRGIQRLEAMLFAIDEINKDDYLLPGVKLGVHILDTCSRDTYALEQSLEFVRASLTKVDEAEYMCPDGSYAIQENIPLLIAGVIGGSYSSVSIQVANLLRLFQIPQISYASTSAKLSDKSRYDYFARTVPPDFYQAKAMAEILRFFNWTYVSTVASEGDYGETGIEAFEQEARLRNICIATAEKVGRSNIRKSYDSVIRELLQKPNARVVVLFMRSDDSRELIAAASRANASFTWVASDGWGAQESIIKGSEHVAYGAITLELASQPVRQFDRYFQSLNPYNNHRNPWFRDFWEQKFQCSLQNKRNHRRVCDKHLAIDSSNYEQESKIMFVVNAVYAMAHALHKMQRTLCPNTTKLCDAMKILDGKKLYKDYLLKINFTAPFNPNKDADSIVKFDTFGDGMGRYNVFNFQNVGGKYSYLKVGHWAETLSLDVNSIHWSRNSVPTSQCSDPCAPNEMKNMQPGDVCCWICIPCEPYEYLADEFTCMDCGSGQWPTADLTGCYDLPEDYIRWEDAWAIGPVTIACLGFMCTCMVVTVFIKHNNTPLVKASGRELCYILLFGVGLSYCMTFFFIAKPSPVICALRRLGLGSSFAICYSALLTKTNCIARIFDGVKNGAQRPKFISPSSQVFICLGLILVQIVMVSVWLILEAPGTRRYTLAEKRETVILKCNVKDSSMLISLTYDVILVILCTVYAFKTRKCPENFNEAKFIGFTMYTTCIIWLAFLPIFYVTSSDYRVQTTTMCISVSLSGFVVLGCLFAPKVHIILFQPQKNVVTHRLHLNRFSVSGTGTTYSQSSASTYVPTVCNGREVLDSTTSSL
Assay [4] deals with Glutamate receptor ionotropic, kainate. The assay can be described thus: Ability to displace [3H]-KA binding to Ionotropic glutamate receptor kainate from rat forebrain. The procedure, abridged: (§1)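 Rat forebrain homogenates; displacement of [3H]kainic acid (kainate), [3H]AMPA (AMPA) or [3H]CGP39653 (NMDA) binding, tested up to 100 000 nM. Where an IC50 below 100 µM could be determined, runs were in triplicate. Values are given as mean IC50 ± standard error.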

Assay [5] in a line: Ability to displace [3H]CGP-39653 binding to N-methyl-D-aspartate glutamate receptor from rat forebrain. The procedure, abridged: as §1
The target of assay [6] is T3, Glutamate receptor ionotropic, AMPA (Rattus norvegicus, UniProt P19490+P19491+P19492+P19493). The assay is described as follows: Ability to displace [3H]AMPA binding to Ionotropic glutamate receptor AMPA from rat forebrain. The procedure, abridged: as §1
The test system of assay [7] is Mus musculus. The assay can be described thus: Effect on limbic seizures induced by ACPD in NIH Swiss mice 1 hr after systemic administration. The class given is functional. To be noted: Limbic system. Summed up: (§2)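 Male NIH Swiss mice received test agent ip 1, 2 or 4 h before unilateral intracerebral injection of (1S,3R)-ACPD (400 nmol). Controls received H2O ip before ic H2O or ACPD. Mice were watched after ACPD for limbic seizures (clonic forelimb contractions, rearing to a praying stance, loss of balance, falling). Scored as number seizing/number treated (n=10); ED50 calculated.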

Assay [8] relates to Mus musculus. The assay is described as follows: Effect on limbic seizures induced by ACPD in NIH Swiss mice 2 hr after systemic administration. The assay is classed as functional. Particulars: Limbic system. Summed up: as §2
Assay [9] deals with Metabotropic glutamate receptor 7 (Homo sapiens, UniProt Q14831). The assay can be described thus: Inhibition of forskolin stimulated cAMP production in RGT cells expressing recombinant human mGluR7. The class given is functional, cell-based. The procedure, abridged:
(§3)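 AV12-664 (RGT) cells co-expressing the GLAST glutamate transporter and one recombinant human mGlu receptor (mGlu1a, mGlu4a, mGlu5a, mGlu6, mGlu7a or mGlu8). Second-messenger response measured; agonist and antagonist modes tested, typically up to 10 000–100 000 nM. EC50 and Emax reported.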

Assay [10] has as its system Mus musculus. The assay can be described thus: Effect on limbic seizures induced by ACPD in NIH Swiss mice at 30 mg/kg dose 1 hr after systemic administration. The class given is functional, Limbic system. Summed up:
as §2

Assay [11] has as its target T2, Metabotropic glutamate receptor 3. The assay can be described thus: Inhibition of forskolin stimulated cAMP production in RGT cells expressing recombinant human Metabotropic glutamate receptor 3. The assay is classed as functional, cell-based. (Cyclic AMP is a second messenger, typically raised through Gs and lowered through Gi signalling.)
The target in assay [12] is Metabotropic glutamate receptor 5 (Homo sapiens, UniProt P41594). The assay is described as follows: […] in RGT cells expressing recombinant human mGluR5a. The class given is functional, cell-based. Summed up: as §3
Assay [13] concerns the target Metabotropic glutamate receptor 6 (Homo sapiens, UniProt O15303). The assay can be described thus: Inhibition of forskolin stimulated cAMP production in RGT cells expressing recombinant human mGluR6. The class given is functional, cell-based. The procedure, abridged: as §3
Assay [14] relates to Mus musculus. The assay can be described thus: Effect on limbic seizures induced by ACPD in NIH Swiss mice 4 hr after systemic administration. The class given is functional. To be noted: Limbic system. Summed up:
as §2

In assay [15] the test system is Mus musculus. The assay can be described thus: Effect on limbic seizures induced by ACPD in NIH Swiss mice at 100 mg/kg dose 1 hr after systemic administration. The class given is functional, Limbic system. Summed up: as §2
For assay [16], the target named is Metabotropic glutamate receptor 1 (Homo sapiens, UniProt Q13255). The assay is described as follows: […] in RGT cells expressing recombinant human mGluR1a. The assay is classed as functional, cell-based. The procedure, abridged:
as §3

Assay [17] addresses Metabotropic glutamate receptor 8 (Homo sapiens, UniProt O00222). The assay can be described thus: Inhibition of forskolin stimulated cAMP production in RGT cells expressing recombinant human mGluR8. The assay is classed as functional, cell-based. Summed up:
as §3

Assay [18] addresses T1, Metabotropic glutamate receptor 2. The assay can be described thus: Inhibition of forskolin stimulated cAMP production in RGT cells expressing recombinant human Metabotropic glutamate receptor 2. The class given is functional, cell-based.
For assay [19], the target named is Metabotropic glutamate receptor 4 (Homo sapiens, UniProt Q14833). The assay is described as follows: Inhibition of forskolin stimulated cAMP production in RGT cells expressing recombinant human mGluR4a. The class given is functional, cell-based. Summed up: as §3
Assay [20] deals with T3, Glutamate receptor ionotropic, AMPA. The assay is described as follows: Binding affinity against Ionotropic glutamate receptor AMPA using [3H]AMPA as radioligand. The class given is protein-complex assay. The procedure, abridged:
as §1

Chain of Metabotropic glutamate receptor 7 (Q14831 whole entry): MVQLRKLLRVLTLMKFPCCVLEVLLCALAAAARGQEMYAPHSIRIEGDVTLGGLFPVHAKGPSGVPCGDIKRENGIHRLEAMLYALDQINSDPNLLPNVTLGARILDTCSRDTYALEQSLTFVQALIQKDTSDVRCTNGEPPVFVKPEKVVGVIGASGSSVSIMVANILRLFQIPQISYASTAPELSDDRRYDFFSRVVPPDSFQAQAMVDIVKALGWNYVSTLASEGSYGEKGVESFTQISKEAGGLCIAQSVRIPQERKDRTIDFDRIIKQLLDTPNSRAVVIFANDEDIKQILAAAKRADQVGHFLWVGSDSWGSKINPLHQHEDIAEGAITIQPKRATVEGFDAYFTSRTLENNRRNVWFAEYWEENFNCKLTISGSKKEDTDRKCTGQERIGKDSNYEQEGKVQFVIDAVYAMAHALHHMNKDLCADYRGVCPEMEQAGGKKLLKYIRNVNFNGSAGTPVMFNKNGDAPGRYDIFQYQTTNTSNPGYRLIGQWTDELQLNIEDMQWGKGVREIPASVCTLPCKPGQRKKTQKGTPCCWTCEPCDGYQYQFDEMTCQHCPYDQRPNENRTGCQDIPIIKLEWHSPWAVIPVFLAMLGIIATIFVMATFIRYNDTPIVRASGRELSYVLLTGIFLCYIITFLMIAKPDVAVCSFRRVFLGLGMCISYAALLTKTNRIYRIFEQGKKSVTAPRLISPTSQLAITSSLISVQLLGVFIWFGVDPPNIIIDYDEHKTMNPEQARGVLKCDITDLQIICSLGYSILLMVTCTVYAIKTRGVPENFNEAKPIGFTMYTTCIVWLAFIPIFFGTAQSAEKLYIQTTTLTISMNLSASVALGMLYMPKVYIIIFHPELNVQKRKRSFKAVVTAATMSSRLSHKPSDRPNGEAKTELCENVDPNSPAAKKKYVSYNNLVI
Chain of Metabotropic glutamate receptor 8 (O00222 whole entry): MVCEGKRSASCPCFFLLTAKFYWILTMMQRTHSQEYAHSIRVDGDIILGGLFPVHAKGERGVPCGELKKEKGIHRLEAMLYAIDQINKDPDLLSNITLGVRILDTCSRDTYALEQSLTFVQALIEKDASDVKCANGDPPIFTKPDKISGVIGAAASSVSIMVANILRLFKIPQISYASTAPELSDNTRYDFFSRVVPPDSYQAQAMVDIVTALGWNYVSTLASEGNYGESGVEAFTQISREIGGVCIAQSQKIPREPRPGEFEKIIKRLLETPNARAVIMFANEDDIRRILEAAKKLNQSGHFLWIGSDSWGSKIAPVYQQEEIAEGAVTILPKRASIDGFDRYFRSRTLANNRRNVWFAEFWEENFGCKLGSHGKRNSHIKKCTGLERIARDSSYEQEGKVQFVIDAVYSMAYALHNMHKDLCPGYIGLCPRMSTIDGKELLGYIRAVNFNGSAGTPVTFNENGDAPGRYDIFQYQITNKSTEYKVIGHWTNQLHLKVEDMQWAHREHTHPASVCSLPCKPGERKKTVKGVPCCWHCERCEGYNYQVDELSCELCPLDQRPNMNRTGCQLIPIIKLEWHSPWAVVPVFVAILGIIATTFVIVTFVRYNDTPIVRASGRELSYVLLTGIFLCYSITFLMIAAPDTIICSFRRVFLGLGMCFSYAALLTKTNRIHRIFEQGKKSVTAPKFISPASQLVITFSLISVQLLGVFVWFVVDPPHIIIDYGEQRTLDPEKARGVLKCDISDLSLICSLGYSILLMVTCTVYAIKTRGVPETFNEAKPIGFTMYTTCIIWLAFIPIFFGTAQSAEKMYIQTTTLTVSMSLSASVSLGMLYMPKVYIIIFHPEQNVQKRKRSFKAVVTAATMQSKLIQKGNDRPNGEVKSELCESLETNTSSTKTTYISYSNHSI
Chain of Metabotropic glutamate receptor 6 (O15303 whole entry): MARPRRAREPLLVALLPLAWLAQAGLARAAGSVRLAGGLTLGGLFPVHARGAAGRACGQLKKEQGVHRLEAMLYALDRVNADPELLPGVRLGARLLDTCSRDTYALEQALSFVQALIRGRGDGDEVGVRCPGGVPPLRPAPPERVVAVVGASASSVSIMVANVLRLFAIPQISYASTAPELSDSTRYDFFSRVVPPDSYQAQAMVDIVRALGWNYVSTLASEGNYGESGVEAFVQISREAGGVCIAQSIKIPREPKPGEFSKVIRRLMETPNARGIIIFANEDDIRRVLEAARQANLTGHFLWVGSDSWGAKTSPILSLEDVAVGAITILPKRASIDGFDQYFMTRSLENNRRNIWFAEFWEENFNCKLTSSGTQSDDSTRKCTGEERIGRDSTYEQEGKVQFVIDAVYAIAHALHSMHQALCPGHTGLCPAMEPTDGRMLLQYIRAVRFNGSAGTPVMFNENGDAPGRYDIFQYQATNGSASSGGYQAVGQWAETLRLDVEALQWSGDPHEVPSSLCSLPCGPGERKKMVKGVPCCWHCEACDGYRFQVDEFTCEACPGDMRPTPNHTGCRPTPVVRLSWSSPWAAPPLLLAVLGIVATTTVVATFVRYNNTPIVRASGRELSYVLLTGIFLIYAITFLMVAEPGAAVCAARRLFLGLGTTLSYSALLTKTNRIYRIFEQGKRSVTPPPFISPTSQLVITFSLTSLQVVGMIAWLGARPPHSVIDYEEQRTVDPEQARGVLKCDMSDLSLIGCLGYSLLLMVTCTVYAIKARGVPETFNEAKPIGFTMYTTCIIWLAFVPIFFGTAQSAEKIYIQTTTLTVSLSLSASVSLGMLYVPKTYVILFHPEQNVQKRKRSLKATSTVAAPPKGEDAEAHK
Chain of Metabotropic glutamate receptor 1 (Q13255 whole entry): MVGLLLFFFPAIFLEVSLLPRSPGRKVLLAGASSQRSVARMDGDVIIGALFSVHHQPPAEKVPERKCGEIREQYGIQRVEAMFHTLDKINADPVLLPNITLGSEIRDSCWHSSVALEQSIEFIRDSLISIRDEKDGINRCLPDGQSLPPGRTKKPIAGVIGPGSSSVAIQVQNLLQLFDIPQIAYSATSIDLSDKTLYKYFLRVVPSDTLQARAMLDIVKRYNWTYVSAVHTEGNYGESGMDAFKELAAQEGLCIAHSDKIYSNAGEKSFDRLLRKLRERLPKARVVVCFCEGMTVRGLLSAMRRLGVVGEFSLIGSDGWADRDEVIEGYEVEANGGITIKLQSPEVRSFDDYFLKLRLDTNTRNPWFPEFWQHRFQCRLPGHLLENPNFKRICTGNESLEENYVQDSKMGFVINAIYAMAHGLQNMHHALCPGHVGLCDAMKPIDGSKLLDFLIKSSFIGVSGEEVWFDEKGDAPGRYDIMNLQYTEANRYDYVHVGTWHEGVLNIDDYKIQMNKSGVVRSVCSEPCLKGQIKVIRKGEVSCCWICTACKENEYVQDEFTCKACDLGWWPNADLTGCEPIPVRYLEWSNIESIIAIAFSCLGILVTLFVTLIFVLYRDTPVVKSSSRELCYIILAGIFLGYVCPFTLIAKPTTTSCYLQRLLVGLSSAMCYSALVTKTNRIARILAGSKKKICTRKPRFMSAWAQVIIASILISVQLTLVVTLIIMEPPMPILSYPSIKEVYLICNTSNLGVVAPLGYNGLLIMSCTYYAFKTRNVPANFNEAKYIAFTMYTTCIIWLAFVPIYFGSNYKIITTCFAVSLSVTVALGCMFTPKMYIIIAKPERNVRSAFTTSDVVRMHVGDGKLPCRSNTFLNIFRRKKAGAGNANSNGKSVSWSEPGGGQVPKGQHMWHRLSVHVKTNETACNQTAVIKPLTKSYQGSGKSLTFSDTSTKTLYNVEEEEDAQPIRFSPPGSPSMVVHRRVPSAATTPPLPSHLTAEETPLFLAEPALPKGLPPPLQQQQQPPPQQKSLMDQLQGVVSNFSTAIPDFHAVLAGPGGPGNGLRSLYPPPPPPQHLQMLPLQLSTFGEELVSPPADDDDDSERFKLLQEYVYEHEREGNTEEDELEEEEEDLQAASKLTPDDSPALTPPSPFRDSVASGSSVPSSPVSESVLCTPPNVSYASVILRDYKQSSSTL

On to `N[C@@]1(C(=O)O)CO[C@H]2[C@H](C(=O)O)[C@H]21` (racemic) [LY-379268], for which the IC50 in assay [1] amounted to 29 nM. Further, the Ki came out at 36.5 nM in assay [2] and 14.3 nM in assay [3].
Consider `N[C@@]1(C(=O)O)CS[C@H]2[C@H](C(=O)O)[C@H]21` (racemic) [LY-389795], for which the IC50 in [1] is 26.1 nM; in assay [4] it was over 100 µM; in [5], over 100 µM; in [6], over 100 µM. Besides, the Ki in assay [2] turned out to be 67.2 nM; in assay [3], 9.4 nM.
In [1], `N[C@@]1(C(=O)O)CO[C@H]2[C@H](C(=O)O)[C@H]21` (stereo in doubt; (+)-9) [LY-379268] gave an IC50 of 5040 nM. Further, the Ki in [2] worked out at 2000 nM; in assay [3], 1040 nM.
Molecule `N[C@@]1(C(=O)O)CS[C@H]2[C@H](C(=O)O)[C@H]21` (stereo in doubt; (+)-10) [LY-389795] came in with an IC50 in assay [1] of 792 nM. The results for the Ki in [2] and in assay [3] were 819 nM and 170 nM, respectively.
Regarding `N[C@@]1(C(=O)O)CO[C@H]2[C@H](C(=O)O)[C@H]21` (stereo in doubt; (-)-9) [LY-379268], the figures for the ED50 in assay [7], in [8] and in assay [14] were 19 mg/kg, 6 mg/kg and 26 mg/kg, respectively. For the same molecule, the IC50 in assay [1] was 15 nM; in assay [4], over 100 µM; in assay [5], over 100 µM; in assay [6], over 100 µM. The concentration giving a half-maximal response (EC50) is over 100 µM in assay [9]; 4.58 nM in assay [11]; over 100 µM in assay [12]; 401 nM in assay [13]; over 100 µM in assay [16]; 1.69 µM in [17]. Moreover, the figures for the EC50 in assay [18] and in assay [19] were 2.69 nM and 21.1 µM, respectively. In addition, the Ki in [2] was determined as 14.1 nM; in assay [3], 5.8 nM. Besides, the “No. of mice effected/No. of treated” value in assay [10] and in assay [15] was 10 throughout.
As for `N[C@@]1(C(=O)O)CS[C@H]2[C@H](C(=O)O)[C@H]21` (stereo in doubt; (-)-10) [LY-389795], the ED50 in [7] is 14 mg/kg; in assay [8] it was 15 mg/kg; in assay [14], 14 mg/kg. Further, the IC50 in [1] came out at 8.4 nM. Also, the EC50 in assay [9] is over 100 µM; in assay [11], 7.63 nM; in [12], over 100 µM; in assay [13], 2430 nM; in [16], over 100 µM; in [17] it was 7.34 µM. In addition, the EC50 is 3.91 nM in assay [18] and over 100 µM in [19]. The results for the Ki in assay [2] and in assay [3] were 40.6 nM and 4.7 nM, respectively. The “No. of mice effected/No. of treated” value in assay [10] and in [15] was 10 in each case.
With `N[C@@]1(C(=O)O)CC[C@H]2[C@H](C(=O)O)[C@H]21` [EGLUMETAD], the IC50 was 254 nM in assay [1], over 100 µM in [20], over 100 µM in assay [4] and over 100 µM in assay [5]. In addition, the EC50 in assay [9] was over 100 µM; in assay [11] it was 38 nM; in [12], over 100 µM; in assay [13] it was 2990 nM; in [16], over 100 µM; in assay [17], 11.5 µM. Also, the EC50 in [18] was 11.1 nM; in [19], over 100 µM. Further, the Ki was 74.9 nM in [2] and 93.3 nM in [3].

By IC50 is commonly meant the concentration needed to halve the response being measured. Usually Ki stands for a measure of affinity in units of concentration, obtained from inhibition or displacement. One may read the ED50 as the dose that gives a 50% effect, or the effect in half of the subjects. Read a high ED50 as weaker potency. For orientation: EC50 means the midpoint of the concentration-response curve.

The values are drawn from ChEMBL document CHEMBL1132607, “Synthesis, pharmacological characterization, and molecular modeling of heterobicyclic amino acids related to (+)-2-aminobicyclo[3.1.0] hexane-2,6-dicarboxylic acid (LY354740): identification of two new potent, selective, and systemically active agonists for group II metabotropic glutamate receptors” (J Med Chem, 1999).
